Source: ChEMBL document CHEMBL3259701, “Siderophore receptor-mediated uptake of lactivicin analogues in gram-negative bacteria” (J Med Chem, 2014)
Converted amounts (≈) assume the structure as drawn.

Key:
[1] = test system: Pseudomonas aeruginosa; assay: Ratio of MIC for Pseudomonas aeruginosa PAO1 harboring siderophore receptor fpvA mutant to MIC for wild type Pseudomonas aeruginosa PAO1 in Mueller-Hinton broth medium by CLSI broth microdilution method; type: functional
Outline: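 Receptor-deficient PAO1 strain MIC divided by parent PAO1 MIC. Both MICs were obtained by CLSI broth microdilution in standard Mueller Hinton broth. A shift greater than 4× was taken to indicate that the deleted receptor(s) take part in drug uptake.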

[2] = test system: Pseudomonas aeruginosa; assay: Ratio of MIC for Pseudomonas aeruginosa PAO1 harboring siderophore receptor piuA and fpvA double mutant to MIC for wild type Pseudomonas aeruginosa PAO1 in Mueller-Hinton broth medium by CLSI broth microdilution method; type: functional
Outline: (§1)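 Broth microdilution MIC per CLSI in standard Mueller-Hinton broth, run against wild-type P. aeruginosa PAO1 and isogenic PAO1 strains lacking one or more siderophore receptors. Value is the mutant-strain MIC divided by the PAO1 MIC.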

[3] = test system: Pseudomonas aeruginosa; assay: Ratio of MIC for Pseudomonas aeruginosa PAO1 harboring siderophore receptor piuA, pfeA and pirA mutant to MIC for wild type Pseudomonas aeruginosa PAO1 in Mueller-Hinton broth medium by CLSI broth microdilution method; type: functional; outline: as §1
[4] = test system: Pseudomonas aeruginosa; assay: Ratio of MIC for Pseudomonas aeruginosa PAO1 harboring siderophore receptor piuA mutant to MIC for wild type Pseudomonas aeruginosa PAO1 in medium containing low-Fe by CLSI broth microdilution method; type: functional
Outline: (§2)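 CLSI broth microdilution MICs in a modified Mueller-Hinton broth depleted of iron to mimic low in vivo iron. Tested against wild-type PAO1 and isogenic siderophore receptor knockout strains. Reported as the knockout-strain MIC divided by the PAO1 MIC in the same iron-depleted medium.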

[5] = test system: Pseudomonas aeruginosa; assay: Ratio of MIC for Pseudomonas aeruginosa PAO1 harboring siderophore receptor piuA and pirA double mutant to MIC for wild type Pseudomonas aeruginosa PAO1 in medium containing low-Fe by CLSI broth microdilution method; type: functional; outline: as §2
[6] = test system: Pseudomonas aeruginosa; assay: Ratio of MIC for Pseudomonas aeruginosa PAO1 harboring siderophore receptor piuA and pfeA double mutant to MIC for wild type Pseudomonas aeruginosa PAO1 in medium containing low-Fe by CLSI broth microdilution method; type: functional; outline: as §2
[7] = test system: Pseudomonas aeruginosa; assay: Ratio of MIC for Pseudomonas aeruginosa PAO1 harboring siderophore receptor piuA, pfeA and pirA mutant to MIC for wild type Pseudomonas aeruginosa PAO1 in medium containing low-Fe by CLSI broth microdilution method; type: functional; outline: as §2
[8] = test system: Pseudomonas aeruginosa; assay: Ratio of MIC for Pseudomonas aeruginosa PAO1 harboring siderophore receptor piuA mutant in MHB medium to MIC for Pseudomonas aeruginosa PAO1 harboring siderophore receptor piuA mutant in medium containing low-Fe by CLSI broth microdilution method; type: functional
[9] = test system: Pseudomonas aeruginosa; assay: Ratio of MIC for Pseudomonas aeruginosa PAO1 harboring siderophore receptor fpvA mutant in MHB medium to MIC for Pseudomonas aeruginosa PAO1 harboring siderophore receptor fpvA mutant in medium containing low-Fe by CLSI broth microdilution method; type: functional
[10] = test system: Pseudomonas aeruginosa; assay: Ratio of MIC for Pseudomonas aeruginosa PAO1 harboring siderophore receptor piuA and fpvA double mutant in MHB medium to MIC for Pseudomonas aeruginosa PAO1 harboring siderophore receptor piuA and fpvA double mutant in medium containing low-Fe by CLSI broth microdilution method; type: functional
[11] = test system: Pseudomonas aeruginosa; assay: Ratio of MIC for Pseudomonas aeruginosa PAO1 harboring siderophore receptor piuA, pfeA and pirA mutant in MHB medium to MIC for harboring siderophore receptor piuA, pfeA and pirA mutant in medium containing low-Fe by CLSI broth microdilution method; type: functional
[12] = test system: Pseudomonas aeruginosa; assay: Antibacterial activity against Pseudomonas aeruginosa PAO1 harboring siderophore receptor pfeA mutant in medium containing aztreonam and low-Fe by CLSI broth microdilution method; type: functional
[13] = test system: Pseudomonas aeruginosa; assay: Antibacterial activity against Pseudomonas aeruginosa PAO1 harboring siderophore receptor piuA and fptA double mutant in medium containing aztreonam and low-Fe by CLSI broth microdilution method; type: functional
[14] = test system: Pseudomonas aeruginosa; assay: Antibacterial activity against Pseudomonas aeruginosa PAO1 harboring siderophore receptor piuA and pfeA double mutant in medium containing aztreonam and low-Fe by CLSI broth microdilution method; type: functional
[15] = test system: Pseudomonas aeruginosa; assay: Ratio of MIC for Pseudomonas aeruginosa PAO1 harboring siderophore receptor fptA mutant to MIC for wild type Pseudomonas aeruginosa PAO1 in medium containing aztreonam and low-Fe by CLSI broth microdilution method; type: functional
[16] = test system: Pseudomonas aeruginosa; assay: Ratio of MIC for Pseudomonas aeruginosa PAO1 harboring siderophore receptor pfeA mutant to MIC for wild type Pseudomonas aeruginosa PAO1 in medium containing aztreonam and low-Fe by CLSI broth microdilution method; type: functional
[17] = test system: Pseudomonas aeruginosa; assay: Ratio of MIC for Pseudomonas aeruginosa PAO1 harboring siderophore receptor piuA and fpvA double mutant to MIC for wild type Pseudomonas aeruginosa PAO1 in medium containing aztreonam and low-Fe by CLSI broth microdilution method; type: functional
[18] = test system: Pseudomonas aeruginosa; assay: Ratio of MIC for Pseudomonas aeruginosa PAO1 harboring siderophore receptor piuA and pfeA double mutant to MIC for wild type Pseudomonas aeruginosa PAO1 in medium containing aztreonam and low-Fe by CLSI broth microdilution method; type: functional
[19] = test system: Pseudomonas aeruginosa; assay: Ratio of MIC for Pseudomonas aeruginosa PAO1 harboring siderophore receptor pirA and pfeA double mutant to MIC for wild type Pseudomonas aeruginosa PAO1 in medium containing aztreonam and low-Fe by CLSI broth microdilution method; type: functional
[20] = test system: Escherichia coli; assay: Antibacterial activity against Escherichia coli DH5alpha harboring pUCP26 empty vector by CLSI broth microdilution method; type: functional; conditions: DH5[alpha]
[21] = test system: Escherichia coli; assay: Antibacterial activity against Escherichia coli DH5alpha expressing beta-lactamase SHV-5 by CLSI broth microdilution method; type: functional; conditions: DH5[alpha]
[22] = Displacement of fluorescent Bocillin FL from Pseudomonas aeruginosa PBP1b

CC(C)(O/N=C(\C(=O)N[C@H]1CON(C2(C(=O)O)C[C@H](N3C(=O)c4cc(O)c(O)cc4C3=O)C(=O)O2)C1=O)c1csc(N)n1)C(=O)O (some centres not stated)
Ratio [1]: 32 | Ratio [2]: 32 | Ratio [3]: 32 | Ratio [4]: >=4 | Ratio [5]: >=8 | Ratio [6]: >=4 | Ratio [7]: >=8 | Ratio [8]: 64 | Ratio [9]: 512 | Ratio [10]: 64 | Ratio [11]: 64 | MIC [12]: 4 µg/mL (≈ 6.04 µM) | MIC [13]: 4 µg/mL (≈ 6.04 µM) | MIC [14]: 4 µg/mL (≈ 6.04 µM) | Ratio [15]: 1 | Ratio [16]: 1 | Ratio [17]: 1 | Ratio [18]: 1 | Ratio [19]: 1 | MIC [20]: 0.03 µg/mL (≈ 0.0453 µM) | MIC [21]: 0.03 µg/mL (≈ 0.0453 µM) | IC50 [22]: 270 nM
